# TAAR1 ag: human TAAR1 agonism. Q96RJ0. CHO RD-HGA16 TAAR1, Fluo-8 calcium fluorescence; vehicle wells 0%, saturating PEA agonist 100%. activation, % at 3 µM. hit rate 0.99% among 360,000. AID 624467;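 active = activation above the mean activation of all test compounds in the run plus 3 SD, cut at about 38% in these data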
#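 Test system: RD-HGA16 (CHO) cells co-expressing Gα16 and hTAAR1; dosing: one-point dosing at 3 µM (nominal); timing: 17-24 h seeding, 75 min 37 °C dye, 30 min RT; signal: kinetic Fluo-8 calcium fluorescence; read-out basis: % activation relative to PEA EC100 response; controls: DMSO and PEA EC100; replicates: n 1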
# CHO parental Ca: signal in parental CHO cells, OX1R antagonist counter-screen | parental CHO-K1, ATP-induced calcium, Fluo-8 fluorescence | inhibition, % at 5.6 µM | hit rate 0.63% among 330,000 | AID 463079;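 active = inhibition above that plate's mean sample inhibition plus 3 SD, cut at about 26% in these data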;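 note: 0% = ATP-challenged DMSO wells and 100% = DMSO wells without ATP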
#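 Material – parental CHO cells · Reagent – ATP stimulus · Compound – single nominal dose of 5.6 µM per compound · Detection – Fluo-8 fluorescence · Read-out basis – percent inhibition of calcium signal · Controls – ATP-challenged DMSO wells low, unchallenged DMSO wells high · Repeats – no replicates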
# TAAR1 antagonist: human TAAR1 antagonism | Q96RJ0 | CHO RD-HGA16 TAAR1, Fluo-8 calcium fluorescence, antagonist | inhibition, % at 3 µM | hit rate 1.5% among 360,000;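 active = inhibition above a per-plate cutoff, the mean inhibition of test compounds on that plate plus 3 SD, cut at about 49% in these data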;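 note: 0% = DMSO plus EC80 beta-PEA response and 100% = DMSO alone without agonist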
#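 Test system: RD-HGA16 CHO cells with stable hTAAR1 and Gα16 / Probe or stimulus: EC80 β-phenethylamine stimulus / Times: seeding 17-24 h prior, 75-min 37 °C, 30-min RT dye loading / Detection: Fluo-8 calcium-sensitive fluorescence / Read-out basis: % inhibition scaled between DMSO and EC80 PEA controls / Repeats: singlicate, one well per test compound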
# OX1R antag-1: human HCRTR1 antagonism; O43613; CHO/OX1R cells, Fluo-8 calcium fluorescence, orexin A; inhibition, % at 5 µM; hit rate 0.43% among 330,000; AID 434989;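 active = inhibition above its plate's threshold, mean inhibition of all tested compounds on the plate plus 3 SD, cut at about 37% in these data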;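 note: 0% = orexin A challenge wells and 100% = SB-334867-A antagonist wells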
# Target sequence (O43613 whole entry, looked up): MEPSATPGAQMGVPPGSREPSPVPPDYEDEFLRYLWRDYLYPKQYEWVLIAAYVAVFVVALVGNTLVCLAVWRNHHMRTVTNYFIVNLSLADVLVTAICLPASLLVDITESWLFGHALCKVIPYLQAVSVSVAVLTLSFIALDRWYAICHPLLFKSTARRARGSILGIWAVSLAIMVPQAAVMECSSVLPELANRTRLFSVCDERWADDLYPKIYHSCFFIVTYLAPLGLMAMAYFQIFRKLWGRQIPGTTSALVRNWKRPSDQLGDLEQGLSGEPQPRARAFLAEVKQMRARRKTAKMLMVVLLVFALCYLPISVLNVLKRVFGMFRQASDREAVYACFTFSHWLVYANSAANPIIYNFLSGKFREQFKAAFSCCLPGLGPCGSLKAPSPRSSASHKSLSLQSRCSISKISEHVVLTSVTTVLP
# OX1R antag-2: antagonists of human orexin 1 receptor (OX1R) | inhibition, % at 6.6 µM | OX1R-expressing cells, FRET antagonist read-out | hit rate 1.8% among 330,000 | AID 485270 | O43613; in the data active = inhibition mostly above about 38%, no sharp cut-off; inactive = mostly below about 40%;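 note: 0% = agonist challenge alone and 100% = reference antagonist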
# GPR7 antagonist: human neuropeptides B/W receptor 1 antagonism; P48145; GPR7-expressing cells, fluorescence antagonist assay; inhibition, % at 4.4 µM; hit rate 1.1% among 290,000; AID 1861; in the data active = inhibition above about 16%, passing the limit was not always enough;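 note: cells stimulated with the agonist NPW; 0% = agonist with vehicle and 100% = vehicle without agonist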
# GPR7 antag conf: human GPR7 antagonism, confirmation assay. hit rate 52% among 2,400. GPR7-expressing cells, calcium fluorescence antagonist mode. shares compounds with GPR7 antagonist. inhibition, % at 4.4 µM; in the data active = inhibition above about 24%;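 note: stimulated with the GPR7 agonist NPW; 0% = agonist plus vehicle and 100% = vehicle alone without agonist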
# MCHR1 antagonist: counter-screen for GPR7 antagonists: antagonists of human MCHR1; shares compounds with GPR7 antagonist; MCHR1-expressing cells, fluorescence antagonist assay; inhibition, % at 4.4 µM; hit rate 62% among 2,400; AID 2148; in the data active = inhibition above about 22%;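 note: 0% = vehicle with agonist and 100% = vehicle without agonist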
# TAAR1 ag confirm: human TAAR1 agonism, confirmed; AID 651783; CHO RD-HGA16 TAAR1, Fluo-8 calcium fluorescence; scaled: DMSO 0%, maximal phenethylamine 100%; hit rate 82% among 2,400; shares compounds with TAAR1 ag; activation, % at 3 µM;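 active = activation above a cutoff set at the run's mean compound activation plus 3 SD, cut at about 39% in these data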
# Ga16 ag counter: counter-screen for TAAR1 agonists: nonselective agonists in parental cells; CHO-Ga16 parental, Fluo-8 calcium fluorescence; normalized to maximal ATP response, DMSO zero; activation, % at 3 µM; hit rate 50% among 2,400; shares compounds with TAAR1 ag;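 active = activation above the run cutoff, the mean activation over all tested wells plus 3 SD, cut at about 12% in these data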;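 note: 0% = DMSO wells and 100% = maximal ATP response on the peak over basal ratio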
# TAAR1 desens: counter-screen for human TAAR1 agonists: agonists that desensitize TAAR1; shares compounds with TAAR1 ag; CHO RD-HGA16 hTAAR1, Fluo-8 calcium, beta-PEA response inhibition; inhibition, % at 3 µM; hit rate 46% among 2,400;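 active = inhibition above the run cutoff, the mean inhibition of all test compounds plus 3 SD, cut at about 49% in these data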;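 note: beta-PEA stimulus applied at its EC80; loss of beta-PEA calcium signal after compound pretreatment read as receptor desensitization; 0% = DMSO with beta-PEA at EC80 and 100% = DMSO alone without agonist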
# Ga16 antag count: nonselective Ga16 antagonism, counter-screen; shares compounds with TAAR1 ag; CHO-Ga16 ATP-induced calcium, Fluo-8 fluorescence; inhibition, % at 3 µM; hit rate 39% among 2,400;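 active = inhibition above the plate's mean compound inhibition plus 3 SD, computed per plate, cut at about 22% in these data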;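 note: 0% = EC80 ATP with DMSO and 100% = DMSO wells without ATP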
# * hit, by the source's call; · = no result shown. Rows were chosen to be rich in hits. Some 4.6% of all compounds tested hit in one or more screens of this group.
SMILES,TAAR1 ag,CHO parental Ca,TAAR1 antagonist,OX1R antag-1,OX1R antag-2,GPR7 antagonist,GPR7 antag conf,MCHR1 antagonist,TAAR1 ag confirm,Ga16 ag counter,TAAR1 desens,Ga16 antag count
c1ccc(CCNCC2COc3ccccc3O2)cc1 (configuration not stated),16,-19,4,-19,6,-5,·,·,·,·,·,·
Cc1ccccc1OCc1n(CC(=O)OC2CC(C)CCC2C(C)C)c2ccccc2[n+]1C (configuration not stated),47*,33*,31,46*,16,42*,61*,92*,87*,23*,87*,48*
O=C(Nc1ccnn1C1CCN(Cc2cc3ccccc3[nH]2)CC1)C1CCOC1 (configuration not stated),58*,3,83*,2,5,82*,53*,74*,31,23*,63*,66*
COC(=O)C(/C=N/OCc1ccc([N+](=O)[O-])cc1)NC(=O)c1cccc(Cl)c1 (configuration not stated),95*,11,88*,18,17,38*,65*,50*,94*,51*,78*,41*
Cc1cc(N2CCC(C)CC2)nc(NCc2ccccc2)n1,60*,-16,36,-14,15,30*,58*,83*,67*,34*,53*,31*
CC1CCN(c2ccc(/C=N\Nc3nncn3N)cc2[N+](=O)[O-])CC1,-3,-1,-16,8,41,-6,·,·,·,·,·,·
C=CCn1c(O)c(C2=c3ccccc3=NC2=O)c2ccccc21,64*,10,27,16,28,38*,46*,86*,63*,38*,68*,52*
COc1ccc(N=C(N)SCc2ccccn2)cc1,7,-14,-18,-8,-6,12,·,·,·,·,·,·
N=c1c2c(-c3ccccc3)c(-c3ccccc3)n(Cc3ccco3)c2ncn1Cc1ccco1,86*,31,46,37,20,37*,79*,100*,91*,54*,75*,37*
COc1ccccc1N1CN(CCc2ccccc2)CNC1=S,83*,-19,57*,-5,17,30*,5,-2,101*,5,84*,1
Cc1cc(C)c(OCC(=O)Nc2ccccc2N2CCOCC2)c(C)c1,61*,41*,55*,44*,3,26*,59*,70*,43*,34*,56*,52*
O=C(c1c(F)c(F)c(F)c(F)c1F)N1CCN(c2cccc(C(F)(F)F)c2)CC1,1,1,8,-2,19,-12,·,·,·,·,·,·
CCC(=O)Nc1nc(-c2ccc3c(c2)CC(C)N3S(C)(=O)=O)cs1 (configuration not stated),10,-19,43,-25,55,-5,·,·,·,·,·,·
CCc1ccc(NC(=O)C(CC)c2ccccc2)cc1 (configuration not stated),71*,39*,37,24,14,31*,58*,60*,67*,38*,65*,39*
Cc1ccc(NS(=O)(=O)c2ccc(C(=O)OCC(=O)Nc3cc(C)on3)cc2)cc1,72*,·,7,·,·,26*,38*,52*,72*,35*,50*,37*
Cc1cc(C)nc(/N=C(\N)Nc2ccc(OCCC(C)C)cc2)n1,145*,68*,103*,94*,5,100*,97*,106*,127*,103*,105*,93*
COc1cc(-c2noc(C)c2-c2ccc(N(C)C)nc2)cc(OC)c1OC,96*,-6,54*,-2,75*,60*,69*,67*,84*,48*,54*,31*
CCN(CC)CCCN1C(=O)CSC1c1ccc2c(c1)OCO2 (configuration not stated),1,4,-11,-21,30,-12,·,·,·,·,·,·
Cc1cc(C)nc(/N=C(\N)Nc2ccc(CC(=O)OC(C)C)cc2)n1,109*,41*,101*,67*,17,97*,95*,97*,120*,85*,106*,97*
N#Cc1ccc(NC(=O)CCc2ccc(S(=O)(=O)N3CCOCC3)cc2)cc1,5,11,2,-13,7,-7,·,·,·,·,·,·
CCCCNC(=O)c1ccc2c(c1)S(=O)(=O)c1ccccc1C2=O,12,·,-12,·,·,-8,·,·,·,·,·,·
O=C(Nc1nccs1)c1ccc([N+](=O)[O-])cc1Cl,-1,2,2,2,60,-3,·,·,·,·,·,·
O=C(Nc1ccc2ccccc2c1)C(=O)C1C(=O)Nc2ccccc21 (configuration not stated),-3,-8,2,-11,24,13,·,·,·,·,·,·
Cc1cc(C)n(-c2nc3ccccc3c(=O)n2OCCOc2ccccc2)n1,5,-26,-4,-16,17,-14,·,·,·,·,·,·
O=C(O)COc1ccc2c(c1)O/C(=C\c1ccco1)C2=O,1,-1,-5,-2,6,-16,·,·,·,·,·,·
O=C(c1c(F)cccc1F)N1CCN(c2ncccn2)CC1,16,4,3,-1,5,-5,·,·,·,·,·,·
CCCCn1c(-c2c(Cl)c(C)nn2C)n[nH]c1=S,1,-9,5,-17,10,8,·,·,·,·,·,·
CC(C)Cc1ccc(C(C)C(=O)Nc2nccs2)cc1 (configuration not stated),105*,43*,74*,49*,22,63*,78*,78*,103*,50*,81*,50*

# Bioassay records: PubChem BioAssay, The Scripps Research Institute Molecular Screening Center
